# IMP-1 inh: blocks Pseudomonas aeruginosa IMP-1 metallo-beta-lactamase. purified IMP-1, nitrocefin hydrolysis, epi-absorbance fluorescence. inhibition, % at 5.6 µM. 290,000 tested, 0.45% active. AID 1556;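 active means inhibition above the mean plus 3 SD of all compounds in the same screening run, cut at about 4.5% in these data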;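 further: 0% = IMP-1 with DMSO and 100% = DMSO wells lacking enzyme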
#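 System: purified IMP-1 / Input: IMP-1 dispensed at 0.2 nM / Medium: 50 mM HEPES pH 7.1, 50 µM ZnSO4, 0.05% Brij 35 / Timing: 15 min enzyme–compound preincubation, then 25 min nitrocefin reaction, 25 °C / Technique: plate fluorescence quenching by hydrolysis product, ex 480/em 530 nm / Repeats: singlicate testing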
# UBC9 SUMO inh: inhibitors of human SUMOylation (UBC9); 290,000 tested, 0.36% active; HTRF SUMOylation assay, SAE1/SAE2 + UBC9, in vitro; P63279; AID 2006; inhibition, % at 35 µM; in the data active means inhibition above about 50%, passing the limit was not always enough
# Target sequence (P63279 whole entry, looked up): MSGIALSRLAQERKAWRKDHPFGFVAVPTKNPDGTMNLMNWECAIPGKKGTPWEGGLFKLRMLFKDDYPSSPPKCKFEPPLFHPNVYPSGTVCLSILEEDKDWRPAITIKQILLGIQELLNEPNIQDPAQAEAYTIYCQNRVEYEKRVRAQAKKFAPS
# Mot1-301 SUMO: inhibitors of SUMOylation pathway: yeast Mot1-301 growth rescue | 320,000 tested, 1% active | S. cerevisiae Mot1-301 growth rescue, ATP luminescence, 38.5C; percent above DMSO median, 100 means doubled | growth rescue, % at 18.8 µM;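 active means every valid replicate shows activation above 250% relative to neutral control wells; inactive means the rest, any valid replicate at or below 250%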;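 further: OY570 slx delta 5 strain wells were the positive control but not used for scaling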
# FID counter: displaces DNA intercalator in HCV helicase counter-screen; DNA fluorescent intercalator displacement, fluorescence; 290,000 tested, 0.17% active; AID 1845; inhibition, % at 7.9 µM; in the data active means inhibition above about 37%;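 further: 0% = vehicle and 100% = reference compound; higher means more ethidium bromide displaced from hairpin DNA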
# NALP1 inh: NALP1 inhibition | S. cerevisiae NALP1/ASC/caspase-1 growth, X-gal OD620, 72 h | inhibition, % at 10 µM | 280,000 tested, 0.61% active; in the data active means inhibition mostly above about 24%, no sharp cut-off; inactive means mostly below about 32%
# VIM-2 inh: blocks Pseudomonas aeruginosa VIM-2 metallo-beta-lactamase | purified VIM-2, nitrocefin hydrolysis, epi-absorbance fluorescence | 290,000 tested, 0.89% active | inhibition, % at 5.6 µM;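 active means inhibition above the mean of all tested compounds plus 3 SD, cutoff set per screening run, cut at about 7.5% in these data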;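 further: red hydrolysis product quenches plate fluorescence so inhibitors raise well fluorescence; 0% = enzyme with DMSO and 100% = DMSO without enzyme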
# * marks the source's active call; other numbers are inactive results; x = not tested or not shown; + = active, no number. Shown are actives, neighbours in structure and some others; about 2.9% of the full set was active somewhere.
SMILES,IMP-1 inh,UBC9 SUMO inh,Mot1-301 SUMO,FID counter,NALP1 inh,VIM-2 inh
CC(=O)CC(=O)Nc1nc(C)cc(C)n1,-1,15,5,0,22,-1
CCOC(=O)C1=C(C)OC(N)=C(C#N)C1c1ccc(C)s1 (stereo not drawn),0,12,515*,-8,15,1
Cn1nc(-c2ccccn2)nc2c(=O)n(C)c(=O)nc1-2,-3,102*,-28,-2,x,-3
COc1ccccc1N1CCN(CCCCOc2cccc3ccccc23)CC1,-3,-19,-5,21,54*,-4
O=Cc1ccc(O)c2ncccc12,-3,11,x,-11,82*,-2
COc1ccc(CCNC(=O)Cn2c(=O)n(Cc3ccco3)c(=O)c3ccc(Cl)cc32)cc1OC,-3,12,x,-30,-1,-4
Cc1cc(Cl)ccc1OCC(O)CNCCc1ccc(S(N)(=O)=O)cc1 (stereo not drawn),0,-12,309*,11,32,1
CCCc1nc(SCc2cccnc2)c2c(=O)n(C)c(=O)n(C)c2n1,-5,14,14,-27,32,10*
Cc1nc2sc3c(=O)[nH]nnc3c2c(C)c1Br,0,-16,-16,-7,9,11*
CC(=O)Nc1c(C(=O)c2ccccc2)oc2ccccc12,0,-7,-5,-2,-1,2
Oc1c(Br)cc(Br)cc1/C=N/c1nccs1,x,x,131,x,x,x
CC1CCN(C(=O)c2ccc(NS(=O)(=O)c3cccs3)cc2)CC1,-4,3,-9,-27,6,-1
Cc1cc(C)n2nc3ccccc3c2n1,-1,14,-12,1,25*,6
CCN(CC)CCCNc1nc(-c2ccccc2)nc2ccccc12,-2,2,-24,57*,36,-1
Cc1ccc(N2C(=O)CC(Sc3ncccc3C(=O)O)C2=O)cc1 (stereo not drawn),-1,12,4,-2,3,0
CCc1cccc(C)c1NC(=O)C1=C(C(=O)O)CCCC1,7.8*,-7,1,-6,13,0
CC(C)N(C(=O)Nc1ccc2nccnc2c1)C(C)C,-4,94*,-3,-8,-12,-2
Cc1cccc(Nc2c3c(nc4ccccc24)CCC3)c1,-4,-3,-14,5,17,7
CCOC(=O)/C(=N\Nc1ccc(Br)cc1)N1CC(C)OC(C)C1 (stereo not drawn),-1,8,428*,-9,x,0
O=C(NCCc1ccccc1)c1ccc2c(c1)S(=O)(=O)c1ccccc1C2=O,x,x,-4,x,x,x
O=C(COC(=O)c1ccc2c(c1)OCCO2)Nc1cc(Cl)ccc1Cl,-8,2,321*,-3,-8,-1
CCc1cc(=O)oc2c3c(cc(OCC(=O)NCc4ccccn4)c12)OC(C)(C)CC3,-4,39,0,-38,21,0
CC(C)OP(=O)(OC(C)C)C(Nc1ccccc1)c1cccc2c1OCO2 (stereo not drawn),0,18,279*,-35,20,-4
O=C1CSC(=S)N1/N=C/c1c(F)cccc1F,12*,2,-3,-10,-13,-2
Cn1c(/C(C#N)=C/c2cccc(O)c2)nc2ccccc21,-3,11,-4,-9,41*,0
SMILES,IMP-1 inh,UBC9 SUMO inh,Mot1-301 SUMO,FID counter,NALP1 inh,VIM-2 inh
CCOc1ccccc1NC(=O)C(CC(C)C)NC(=O)C1CCC(C)CC1 (stereo not drawn),-3,-17,15,-6,43*,-5
COC(=O)c1cc(=O)n(Cc2ccc(F)cc2)c(=Nc2ccccc2)s1,0,-18,x,-3,x,-1
O=C1NCCN/C1=C\C(=O)c1ccc(Cl)cc1,-2,31,-9,2,39*,-1
COC(=O)c1ccc(/C=C/C(=O)OCC(=O)c2ccc[nH]2)cc1,x,x,12,x,x,x
Cc1oc(-c2ccc(Cl)cc2)cc1-c1nn2c(-c3ccoc3C)nnc2s1,-3,60*,-5,-19,12,-2
CCOc1cc(/C=C2\SC(=Nc3ccccc3)N(c3ccccc3)C2=O)ccc1OCC(=O)O,-1,28,-2,-7,26,-2
CNC(=O)COc1ncnc2sccc12,-3,3,x,-1,2,-2
CCCS(=O)(=O)Nc1cccc(-c2ccc3nnc(C)n3n2)c1,-3,22,3,1,-11,1
Cc1nc(SCc2nc3ccccc3[nH]2)c2oc3ccc(Br)cc3c2n1,x,x,-12,x,x,x
COc1cc(C(=O)c2nccc3cc(OC)c(OC)cc23)c([N+](=O)[O-])cc1OC,-3,87*,-13,15,-3,2
COC(=O)c1oc2ccc(Br)cc2c1NC(=O)CCN1CCOCC1,0,28,12,2,3,1
Cc1cc(NC(=O)CCC(=O)N(Cc2cccnc2)C(C(=O)NC(C)(C)C)c2ccccc2Cl)no1 (stereo not drawn),-2,4,6,-32,17,0
CCCCn1c(NS(=O)(=O)c2ccc(C)cc2)c(S(=O)(=O)c2ccccc2)c2nc3ccccc3nc21,0,100*,8,-7,8,1
COc1ccc(O)c(C(=O)c2cnc3c(c2)c(=O)[nH]c(=O)n3C)c1,-1,-1,3,-2,26,2
CCc1nc(SCC(=O)NC2CC2)c2c(C)c(C)sc2n1,-2,7,23,-19,-7,2
CCc1ccccc1NC(=O)CCN1C(=O)c2ccccc2C1=O,-1,4,0,-4,-3,1
COc1cc2cc(C(=O)N(C)C3CCS(=O)(=O)C3)[nH]c2cc1OC (stereo not drawn),-5,16,-3,-5,14,8.1*
CCCNC(=O)Nc1ccc(C(F)(F)F)cc1,0,6,12,2,11,0
Cc1cc(SCC(=O)OC/C(O)=C(\C#N)c2nc3ccccc3[nH]2)c(C)cc1Br,-2,55*,4,-6,-17,5
COc1ccc(-c2cc3cc4c(cc3cn2)OCO4)cc1,x,x,210,x,x,x
O=C(Nc1ccc(Cl)cc1)N1CCN(c2ccc3nnc(-c4ccc(F)cc4)n3n2)CC1,-1,-7,-3,0,37,2
COc1ccc(C(=O)CN2C(=O)NC3(CCCc4ccccc43)C2=O)c(OC)c1 (stereo not drawn),-4,6,1,-25,-1,-5

# Assay outcomes deposited in PubChem by several laboratories.
